# ChEMBL document CHEMBL1148167, “Isolation of a dihydrobenzofuran lignan from South American dragon's blood (Croton spp.) as an inhibitor of cell proliferation” (J Nat Prod, 1993)
# The source made the active and inactive calls. No cut-off for these calls is given here.
# Experiments:
# [1] = system: HUVEC; assay: Cytotoxicity against HUVEC cell at 250 ug/ml after 6 days; format: cell-based; conditions: human, 144 h
# Outline: (§1)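 HUVEC (passage 2–4) seeded at 4×10^3 cells/well in medium 199 with 20% human adult serum; after 8 h washed twice, then exposed to medium 199 with 5% human adult serum ± sample. Samples were 0.5% stocks in 33% PEG 400, diluted into the medium. Growth was scored microscopically every other day for 6 days against 5% serum (negative) and 30% serum (positive) controls.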
# [2] = system: HUVEC; assay: Induction of HUVEC cell proliferation at 50 ug/ml after 6 days; format: functional, cell-based; conditions: Homo sapiens; outline: as §1
# [3] = system: HUVEC; assay: Cytotoxicity against HUVEC cell at 5 ug/ml after 6 days; format: cell-based; conditions: human, 144 h
# Outline: (§2)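 HUVEC (passages 2–4) seeded at 4×10^3 cells/well in medium 199 with 20% human adult serum, washed after 8 h, then given medium 199 with 5% human adult serum ± sample (from 0.5% stocks in PEG 400 33%). Growth was scored microscopically every other day for 6 days against 5% serum (negative) and 30% serum (positive) controls, with toxicity graded.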
# [4] = system: HUVEC; assay: Cytotoxicity against HUVEC cell at 25 ug/ml after 6 days; format: cell-based; conditions: human, 144 h; outline: as §2
# [5] = system: HUVEC; assay: Cytotoxicity against HUVEC cell at 2.5 ug/ml after 6 days; format: cell-based; conditions: human, 144 h; outline: as §2
# [6] = system: HUVEC; assay: Induction of HUVEC cell proliferation at 0.25 ug/ml after 6 days; format: functional, cell-based; conditions: Homo sapiens; outline: as §1
# [7] = system: HUVEC; assay: Effect on HUVEC cells proliferation assessed as viable cells at 3.9062 ug/ml after 90 hrs relative to negative control; format: functional; conditions: Homo sapiens, read-out: Activity
# Outline: (§3)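 HUVEC seeded at 10×10^3 cells/well in 20% serum medium. After 6 h, washed and exposed to twofold sample dilutions (250 down to 0.49 μg/ml) in medium 199 with 2% human adult serum for 90 h plus a 6 h thymidine pulse. Cells counted under an inverted microscope after TCA fixation, as % of untreated control.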
# [8] = system: HUVEC; assay: Effect on HUVEC cells proliferation assessed as inhibition of [3H]thymidine incorporation at 7.8125 ug/ml after 90 hrs by liquid scintillation counting; format: functional; conditions: Homo sapiens
# Outline: (§4)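 HUVEC seeded at 10×10^3 cells/well, washed after 6 h, then exposed 90 h to twofold dilutions in medium 199 with 2% human adult serum. Pulsed 6 h with 1 μCi [3H]thymidine, TCA-fixed, lysed in 0.1% SDS/0.2 N NaOH, scintillation counted. Incorporation per cell (cpm/cells counted) relative to untreated control gave % inhibition.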
# [9] = system: HUVEC; assay: Effect on HUVEC cells proliferation assessed as [3H]thymidine incorporation at 62.5 ug/ml after 90 hrs by liquid scintillation counting relative to negative control; format: functional, Homo sapiens
# Outline: (§5)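 HUVEC seeded at 10×10^3 cells/well in medium 199 with 20% human adult serum. After 6 h, washed, then given twofold sample dilutions in medium 199 with 2% human adult serum, 37°, 5% CO2, 90 h. Then 1 μCi [3H]thymidine/well for 6 h. TCA-fixed, DNA solubilized in SDS/NaOH at 60° for 2 h, scintillation counted. cpm/cell expressed as % of untreated control.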
# [10] = system: HUVEC; assay: Effect on HUVEC cells proliferation assessed as viable cells at 15.625 ug/ml after 90 hrs relative to negative control; format: functional; conditions: Homo sapiens, read-out: Activity; outline: as §3
# [11] = system: HUVEC; assay: Effect on HUVEC cells proliferation assessed as viable cells at 0.9766 ug/ml after 90 hrs relative to negative control; format: functional; conditions: Homo sapiens, read-out: Activity; outline: as §3
# [12] = system: HUVEC; assay: Effect on HUVEC cells proliferation assessed as inhibition of [3H]thymidine incorporation at 0.9766 ug/ml after 90 hrs by liquid scintillation counting; format: functional; conditions: Homo sapiens; outline: as §4
# [13] = system: HUVEC; assay: Effect on HUVEC cells proliferation assessed as inhibition of [3H]thymidine incorporation at 31.25 ug/ml after 90 hrs by liquid scintillation counting; format: functional; conditions: Homo sapiens; outline: as §4
# [14] = system: HUVEC; assay: Effect on HUVEC cells proliferation assessed as viable cells at 7.8125 ug/ml after 90 hrs relative to negative control; format: functional; conditions: Homo sapiens, read-out: Activity; outline: as §3
# [15] = system: HUVEC; assay: Effect on HUVEC cells proliferation assessed as inhibition of [3H]thymidine incorporation at 1.9531 ug/ml after 90 hrs by liquid scintillation counting; format: functional; conditions: Homo sapiens; outline: as §4
# [16] = system: HUVEC; assay: Effect on HUVEC cells proliferation assessed as viable cells at 1.9531 ug/ml after 90 hrs relative to negative control; format: functional; conditions: Homo sapiens, read-out: Activity; outline: as §3
# [17] = system: HUVEC; assay: Effect on HUVEC cells proliferation assessed as viable cells at 125 ug/ml after 90 hrs relative to negative control; format: functional; conditions: Homo sapiens, read-out: Activity; outline: as §3
# [18] = system: HUVEC; assay: Effect on HUVEC cells proliferation assessed as [3H]thymidine incorporation at 1.9531 ug/ml after 90 hrs by liquid scintillation counting relative to negative control; format: functional, Homo sapiens; outline: as §5
# [19] = system: HUVEC; assay: Effect on HUVEC cells proliferation assessed as [3H]thymidine incorporation at 31.25 ug/ml after 90 hrs by liquid scintillation counting relative to negative control; format: functional, Homo sapiens; outline: as §5
# [20] = system: HUVEC; assay: Effect on HUVEC cells proliferation assessed as inhibition of [3H]thymidine incorporation at 0.4883 ug/ml after 90 hrs by liquid scintillation counting; format: functional; conditions: Homo sapiens; outline: as §4
# [21] = system: HUVEC; assay: Effect on HUVEC cells proliferation assessed as viable cells at 62.5 ug/ml after 90 hrs relative to negative control; format: functional; conditions: Homo sapiens, read-out: Activity; outline: as §3
# [22] = system: HUVEC; assay: Effect on HUVEC cells proliferation assessed as inhibition of [3H]thymidine incorporation at 3.9062 ug/ml after 90 hrs by liquid scintillation counting; format: functional; conditions: Homo sapiens; outline: as §4
# [23] = system: HUVEC; assay: Induction of HUVEC cell proliferation at 2.5 ug/ml after 6 days; format: functional, cell-based; conditions: Homo sapiens; outline: as §1
# [24] = system: HUVEC; assay: Effect on HUVEC cells proliferation assessed as inhibition of [3H]thymidine incorporation at 125 ug/ml after 90 hrs by liquid scintillation counting; format: functional; conditions: Homo sapiens; outline: as §4
# [25] = system: HUVEC; assay: Effect on HUVEC cells proliferation assessed as [3H]thymidine incorporation at 15.625 ug/ml after 90 hrs by liquid scintillation counting relative to negative control; format: functional, Homo sapiens; outline: as §5
# [26] = system: HUVEC; assay: Effect on HUVEC cells proliferation assessed as [3H]thymidine incorporation at 0.4883 ug/ml after 90 hrs by liquid scintillation counting relative to negative control; format: functional, Homo sapiens; outline: as §5
# [27] = system: HUVEC; assay: Effect on HUVEC cells proliferation assessed as viable cells at 31.25 ug/ml after 90 hrs relative to negative control; format: functional; conditions: Homo sapiens, read-out: Activity; outline: as §3
# [28] = system: HUVEC; assay: Effect on HUVEC cells proliferation assessed as viable cells at 0.4883 ug/ml after 90 hrs relative to negative control; format: functional; conditions: Homo sapiens, read-out: Activity; outline: as §3
# [29] = system: HUVEC; assay: Effect on HUVEC cells proliferation assessed as viable cells at 250 ug/ml after 90 hrs relative to negative control; format: functional; conditions: Homo sapiens, read-out: Activity; outline: as §3
# [30] = system: HUVEC; assay: Effect on HUVEC cells proliferation assessed as [3H]thymidine incorporation at 0.9766 ug/ml after 90 hrs by liquid scintillation counting relative to negative control; format: functional, Homo sapiens; outline: as §5
# [31] = system: HUVEC; assay: Effect on HUVEC cells proliferation assessed as [3H]thymidine incorporation at 3.9062 ug/ml after 90 hrs by liquid scintillation counting relative to negative control; format: functional, Homo sapiens; outline: as §5
# [32] = system: HUVEC; assay: Effect on HUVEC cells proliferation assessed as inhibition of [3H]thymidine incorporation at 62.5 ug/ml after 90 hrs by liquid scintillation counting; format: functional; conditions: Homo sapiens; outline: as §4
# [33] = system: HUVEC; assay: Effect on HUVEC cells proliferation assessed as inhibition of [3H]thymidine incorporation at 15.625 ug/ml after 90 hrs by liquid scintillation counting; format: functional; conditions: Homo sapiens; outline: as §4
# [34] = system: HUVEC; assay: Effect on HUVEC cells proliferation assessed as [3H]thymidine incorporation at 7.8125 ug/ml after 90 hrs by liquid scintillation counting relative to negative control; format: functional, Homo sapiens; outline: as §5
# [35] = system: HUVEC; assay: Effect on HUVEC cells proliferation assessed as [3H]thymidine incorporation at 125 ug/ml after 90 hrs by liquid scintillation counting relative to negative control; format: functional, Homo sapiens; outline: as §5
smiles,measurement,setting,value
COc1ccc([C@H]2Oc3c(O)cc(CCCO)cc3[C@@H]2CO)cc1OC,Activity,[1],Toxic
same,Activity,[2],inactive
COc1ccc2c(=O)oc3c(OC)cc(CCN(C)C)c4c(=O)oc1c2c34 [TASPINE],Activity,[3],Toxic
same,Activity,[4],Toxic
same,Activity,[5],Toxic
same,Activity,[6],inactive
COc1ccc([C@H]2Oc3c(OC)cc(CCCO)cc3[C@@H]2CO)cc1OC,viability at 3.9062 µg/mL,[7],123%
same,inhibition at 7.8125 µg/mL,[8],79%
same,Activity,[9],2%
same,viability at 15.625 µg/mL,[10],169%
same,Activity,[1],Toxic
same,viability at 0.9766 µg/mL,[11],108%
same,inhibition at 0.9766 µg/mL,[12],32%
same,inhibition at 31.25 µg/mL,[13],93%
same,viability at 7.8125 µg/mL,[14],123%
same,inhibition at 1.9531 µg/mL,[15],48%
same,viability at 1.9531 µg/mL,[16],123%
same,viability at 125 µg/mL,[17],46%
same,Activity,[18],52%
same,Activity,[19],7%
same,inhibition at 0.4883 µg/mL,[20],-1%
same,viability at 62.5 µg/mL,[21],231%
same,inhibition at 3.9062 µg/mL,[22],71%
same,Activity,[23],inactive
same,inhibition at 125 µg/mL,[24],97%
same,Activity,[25],13%
same,Activity,[26],101%
same,viability at 31.25 µg/mL,[27],185%
same,viability at 0.4883 µg/mL,[28],108%
same,viability at 250 µg/mL,[29],0%
same,Activity,[30],68%
same,Activity,[31],29%
same,inhibition at 62.5 µg/mL,[32],98%
same,inhibition at 15.625 µg/mL,[33],87%
same,Activity,[34],21%
same,Activity,[35],3%
